These results are taken from ChEMBL document CHEMBL1770048, “Synthesis and biological evaluation of a diazepanone-based library of liposidomycins analogs as MraY inhibitors” (Eur J Med Chem, 2011).

Assay [1] is described as follows: Inhibition of Staphylococcus aureus MurG after 30 mins. The method, boiled down: (§1)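 MurG reaction in 12.5 μl: 200 mM Tris-HCl pH 7.5, 10 mM MgCl₂, 16 μM UDP-[¹⁴C]GlcNAc, 16 μM lipid I analog, 30% (v/v) DMSO (final) plus MurG. Run 30 min at 37 °C, stopped by 3 min boiling, lyophilized, redissolved in 2-propanol/NH₄OH/water (6:3:1). Lipid II resolved by silica TLC in the same solvent and counted by radioactivity scanning. Residual activity versus no-inhibitor control; IC50 from 7 concentrations.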

The target in assay [2] is T1, Phospho-N-acetylmuramoyl-pentapeptide-transferase (Staphylococcus aureus, UniProt P0C1R8).
T1 sequence (P0C1R8 whole entry): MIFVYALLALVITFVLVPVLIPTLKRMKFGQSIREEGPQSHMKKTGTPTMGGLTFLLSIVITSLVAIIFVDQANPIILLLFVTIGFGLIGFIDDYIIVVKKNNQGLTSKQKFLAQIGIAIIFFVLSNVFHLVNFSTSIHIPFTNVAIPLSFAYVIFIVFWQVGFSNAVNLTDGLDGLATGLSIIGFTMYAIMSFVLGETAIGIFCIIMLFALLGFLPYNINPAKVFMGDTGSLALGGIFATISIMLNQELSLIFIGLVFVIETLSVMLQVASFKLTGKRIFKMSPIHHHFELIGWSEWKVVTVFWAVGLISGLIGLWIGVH
Description: Inhibition of Staphylococcus aureus MraY after 30 mins. The method, boiled down:
(§2)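 Started with enzyme, 30 min at 37 °C with shaking, stopped at 100 °C for 1 min. Lipid I separated from substrate by silica TLC (2-propanol/NH₄OH/water 6:3:1), spots quantified by radioactivity scanning. Residual activity relative to no-inhibitor control; IC50 from 7 inhibitor concentrations.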

The target in assay [3] is T2, Phospho-N-acetylmuramoyl-pentapeptide-transferase (Staphylococcus aureus) (UniProt P0C1R8).
T2 sequence (whole entry): T1 sequence (P0C1R8 whole entry)
Put plainly: Inhibition of Staphylococcus aureus MraY assessed as residual activity of enzyme at 1 mM after 30 mins. The method, boiled down:
as §2

Assay [4] relates to Staphylococcus aureus. Put plainly: Inhibition of Staphylococcus aureus MurG assessed as residual activity of enzyme at 2 mM after 30 mins. Put shortly: as §1
For assay [5], the system named is Staphylococcus aureus. Description: Inhibition of Staphylococcus aureus MurG assessed as residual activity of enzyme at 1 mM after 30 mins. The method, boiled down:
as §1

Assay [6] addresses T2, Phospho-N-acetylmuramoyl-pentapeptide-transferase (Staphylococcus aureus). Description: Inhibition of Staphylococcus aureus MraY assessed as residual activity of enzyme at 2 mM after 30 mins. The conditions noted are these: 1 mM, in the assay text read “at 1 mM” for “at 2 mM”. Put shortly: as §2

Each structure is given as a SMILES string.

On to `CCCCCCCCCCCCCCCC(=O)O[C@H]1CN(CCCCCn2ccc(=O)[nH]c2=O)[C@@H](CO[C@@H]2O[C@H](CN)[C@@H](O)[C@H]2O)C(=O)N[C@@H]1CO`, for which the IC50 (commonly the midpoint of a concentration-inhibition curve) in assay [1] was 530 µM; in assay [2] it was 220 µM.
`CCCCCCCCCCCCCCCC(=O)O[C@H]1CN(C)[C@@H](CO[C@@H]2O[C@H](CN)[C@@H](O)[C@H]2O)C(=O)N[C@@H]1CO`: the values for the Activity (in assay [3]; with Staphylococcus aureus [4]) were 75% and 100%, respectively.
`CCCCCCCCCCCCCCCC(=O)O[C@H]1CN(CCCCCn2ccc(=O)[nH]c2=O)[C@@H](CO[C@@H]2O[C@H](CN=[N+]=[N-])[C@H]3OC(CC)(CC)O[C@@H]23)C(=O)N[C@@H]1CO[Si](c1ccccc1)(c1ccccc1)C(C)(C)C` returned an IC50 in assay [2] of 190 µM. Also, in the assay with Staphylococcus aureus [4], the Activity was 100%.
The corresponding values for `CCCCCCCCCCCCCCCC(=O)O[C@H]1CN(CCCCCn2ccc(=O)[nH]c2=O)[C@@H](CO)C(=O)N[C@@H]1CO[Si](c1ccccc1)(c1ccccc1)C(C)(C)C` are 380 µM and 66%.
On to `CCCCCCCCCCCCCCCC(=O)O[C@H]1CN(CCCCCn2ccc(=O)[nH]c2=O)[C@@H](COCc2ccccc2)C(=O)N[C@@H]1CO[Si](c1ccccc1)(c1ccccc1)C(C)(C)C`, for which, in assay [2], the IC50 was found to be 1400 µM. For the same compound, in the assay on Staphylococcus aureus [4], the Activity amounted to 100%.
Consider `CCCCCCCCCCCCCCCC(=O)O[C@H]1CN(CCCCCn2ccc(=O)[nH]c2=O)[C@@H](CO[C@@H]2O[C@H](CN)[C@H]3OC(CC)(CC)O[C@@H]23)C(=O)N[C@@H]1CO[C@@H]1O[C@H](CN)[C@H]2OC(CC)(CC)O[C@@H]12`, for which the IC50 in assay [1] is 100 µM; in assay [2], 310 µM.
For the compound `CC(C)(C)[Si](OC[C@H]1NC(=O)[C@H](COCc2ccccc2)N(CCCCCn2ccc(=O)[nH]c2=O)C[C@@H]1O)(c1ccccc1)c1ccccc1`, the half-maximal inhibitory concentration (IC50) in assay [2] was 1600 µM. Also, the Activity with Staphylococcus aureus [5] is 100%.
`CCCCCCCCCCCCCCCC(=O)O[C@H]1CN(C)[C@@H](CO[C@@H]2O[C@H](CN)[C@@H](O)[C@H]2O)C(=O)N[C@@H]1CO[Si](c1ccccc1)(c1ccccc1)C(C)(C)C` gave an IC50 in assay [1] of 150 µM. In assay [6], the Activity came out at 66%.
Take `CCCCCCCCCCCCCCCC(=O)O[C@H]1CN(CCCCCn2ccc(=O)[nH]c2=O)[C@@H](CO[C@@H]2O[C@H](CN)[C@H]3OC(CC)(CC)O[C@@H]23)C(=O)N[C@@H]1CO[Si](c1ccccc1)(c1ccccc1)C(C)(C)C`: the IC50 amounted to 110 µM in assay [1] and 620 µM in assay [2].
With `CCCCCCCCCCCCCCCC(=O)O[C@H]1CN(C)[C@@H](CO[C@@H]2O[C@H](CN)[C@H]3OC(CC)(CC)O[C@@H]23)C(=O)N[C@@H]1CO[Si](c1ccccc1)(c1ccccc1)C(C)(C)C`, the midpoint of inhibition in assay [2], the IC50, lay at 1000 µM.
Take `CCCCCCCCCCCCCCCC(=O)O[C@H]1CN(CCCCCn2ccc(=O)[nH]c2=O)[C@@H](CO[C@@H]2O[C@H](CN=[N+]=[N-])[C@H]3OC(CC)(CC)O[C@@H]23)C(=O)N[C@@H]1CO[C@@H]1O[C@H](CN=[N+]=[N-])[C@H]2OC(CC)(CC)O[C@@H]12`: 420 µM corresponded to half-maximal inhibition in assay [2] (IC50). The Activity in the assay on Staphylococcus aureus [4] is 87%.
As to `CCCCCCCCCCCCCCCC(=O)O[C@H]1CN(CCCCCn2ccc(=O)[nH]c2=O)[C@@H](CO[C@@H]2O[C@H](CN)[C@@H](O)[C@H]2O)C(=O)N[C@@H]1CO[Si](c1ccccc1)(c1ccccc1)C(C)(C)C`, the values for the IC50 in assay [1] and in assay [2] were 185 µM and 120 µM, respectively.
Take `CCCCCCCCCCCCCCCC(=O)O[C@H]1CN(C)[C@@H](CO)C(=O)N[C@@H]1CO`: the IC50 in assay [2] came out at 1740 µM.
Regarding `CCCCCCCCCCCCCCCC(=O)O[C@H]1CN(CCCCCn2ccc(=O)[nH]c2=O)[C@@H](CO[C@@H]2O[C@H](CN)[C@@H](O)[C@H]2O)C(=O)N[C@@H]1CO[C@@H]1O[C@H](CN)[C@@H](O)[C@H]1O`, the IC50 in assay [1] is 130 µM; in assay [2], 2800 µM.
Turning to `CCCCCCCCCCCCCCCC(=O)O[C@H]1CN(CCCCCn2ccc(=O)[nH]c2=O)[C@@H](CO)C(=O)N[C@@H]1CO`, in assay [2], half-maximal inhibition (IC50) required 270 µM. The Activity with Staphylococcus aureus [4] is 100%.
